Experimental data from PMC7065888 (Science Advances, 2020).

What was measured:
mouse RBP2 = molecular target: T1, mouse RBP2 (Mus musculus, UniProt Q08652); assay type: binding
T1 sequence (Q08652 1-134): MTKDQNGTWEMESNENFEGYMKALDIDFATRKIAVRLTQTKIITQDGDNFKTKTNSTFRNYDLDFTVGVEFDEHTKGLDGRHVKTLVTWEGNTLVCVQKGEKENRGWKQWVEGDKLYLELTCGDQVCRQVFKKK

recombinant mouse RBP2 = assay type: binding; details: holo-RBP2 incubated with 2 molar excess of compound, room temperature, 15 min
RBP2 = details: cited from earlier work
recombinant apo-RBP2 = assay type: binding, mouse; details: MS/MS-based detection
How it was run: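 Purified recombinant mouse RBP2 in apo form was incubated with the test lipid. The protein was then chromatographically repurified to strip unbound ligand, and lipid still associated with the protein was detected by tandem mass spectrometry.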

| displacement of retinol from its RBP2 binding pocket (recombinant mouse RBP2) | SMILES | further results |
| --- | --- | --- |
| displaced retinol | CCCCC/C=C\C/C=C\C/C=C\C/C=C\CCCC(=O)OC[C@@H](O)CO [1-AG, 1-arachidonoylglycerol] |  |
| displaced retinol | CCCCCCCC/C=C\CCCCCCCC(=O)OC(CO)CO [2-OG, 2-oleoylglycerol] | Kd (mouse RBP2): 65.4 ± 4.4 nM |
| little displacement | CCCCCCCCCCCCCC(=O)NCCO [MEA, N-myristoylethanolamine] |  |
| displaced retinol | CCCCC/C=C\C/C=C\CCCCCCCC(=O)OC(CO)CO [2-LG, 2-lineoylglycerol] |  |
| displaced retinol | CCCCC/C=C\C/C=C\C/C=C\C/C=C\CCCC(=O)OC(CO)CO [2-AG, 2-arachidonoylglycerol] | Kd (mouse RBP2): 27.1 ± 2.4 nM; ligand bound to RBP2 after chromatographic repurification (recombinant apo-RBP2): remained bound to RBP2 |

Further lines, the compound ahead of its results:

| SMILES | displacement of retinol from its RBP2 binding pocket (recombinant mouse RBP2) | further results |
| --- | --- | --- |
| CCCCC/C=C\C/C=C\C/C=C\C/C=C\CCCC(=O)NCCO [AEA, N-arachidinoylethanolamine] | little displacement | fold less effective than MAGs in displacing bound retinol from RBP2 (mouse RBP2; fluorescence emission spectra of holo-RBP2): ~ 25 fold |
| CC1=C(/C=C/C(C)=C/C=C/C(C)=C/C=O)C(C)(C)CCC1 [retinaldehyde] |  | Kd for binding to RBP2 relative to the Kd values reported here for 2-MAG binding (RBP2): two to six times higher |
| CCCCC/C=C\C/C=C\CCCCCCCC(=O)NCCO [LEA, N-linoleoylethanolamine] | little displacement |  |
| CC1=C(/C=C/C(C)=C/C=C/C(C)=C/CO)C(C)(C)CCC1 [retinol, all-trans-retinol] |  | Kd for binding to RBP2 relative to the Kd values reported here for 2-MAG binding (RBP2): two to six times higher |
